TAAR1 antag: human TAAR1 antagonists, primary screen, Fluo-8 calcium fluorescence, CHO RD-HGA16 cells; Trace amine-associated receptor 1 (Homo sapiens), Q96RJ0; antagonist; inhibition, % at 3 µM; 360,000 compounds, 1.5% hits;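 active means inhibition above a per-plate cutoff, the mean inhibition of test compounds on that plate plus 3 SD, cut at about 49% in these data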;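 further: 0% = DMSO plus EC80 beta-PEA response and 100% = DMSO alone without agonist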
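Test system – hTAAR1-expressing CHO RD-HGA16 cells, Gα16-coupled · Also added – β-PEA at EC80 concentration, post-compound challenge · Compound – 3 µM, single point · Incubation – dye loading 75 min at 37 °C, then 30 min room temperature · Measured by – Fluo-8 intracellular calcium dye fluorescence, real-time kinetic reads · Benchmarks – vehicle and agonist controls · Replicates – singlicate, one well per test compound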
TAAR1 ag: human TAAR1 agonists, primary screen, Fluo-8 calcium fluorescence, CHO RD-HGA16 cells; vehicle wells 0%, saturating PEA agonist 100%; activation, % at 3 µM; 360,000 compounds, 0.99% hits; AID 624467, 2012;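 active means activation above the mean activation of all test compounds in the run plus 3 SD, cut at about 38% in these data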
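Test system: RD-HGA16 (CHO) cells co-expressing Gα16 and hTAAR1; dosing: one-point dosing at 3 µM (nominal); timing: 17-24 h seeding, 75 min 37 °C dye, 30 min RT; signal: kinetic Fluo-8 calcium fluorescence; read-out basis: % activation relative to PEA EC100 response; controls: DMSO and PEA EC100; replicates: n 1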
CHO parental Ca: ATP-evoked calcium signal inhibitors, parental CHO, primary screen, counter-screen for OX1R antagonist project, cell-based, fluorescence, Fluo-8 calcium dye; 330,000 compounds, 0.63% hits; inhibition, % at 5.6 µM; parental CHO-K1, ATP-induced calcium, Fluo-8 fluorescence;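 active means inhibition above that plate's mean sample inhibition plus 3 SD, cut at about 26% in these data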;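 further: 0% = ATP-challenged DMSO wells and 100% = DMSO wells without ATP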
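Assay system: untransfected parental CHO cell line. Also added: ATP agonist challenge. Dosing: one dose, 5.6 µM nominal. Measured by: Fluo-8 fluorescence. Read-out: % inhibition. Benchmarks: ATP wells versus no-ATP DMSO wells. Repeats: no replicates.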
GPR7 antag: GPR7 receptor antagonists, primary screen, cell-based, fluorescence, single concentration; Neuropeptides B/W receptor type 1 (Homo sapiens), P48145; inhibition, % at 4.4 µM; 290,000 compounds, 1.1% hits; GPR7-expressing cells, fluorescence antagonist assay; in the data active means inhibition above about 16%, passing the limit was not always enough;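 further: cells stimulated with the agonist NPW; 0% = agonist with vehicle and 100% = vehicle without agonist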
OX1R antag-1: OX1R (HCRTR1) antagonists, primary screen, fluorescence, CHO/OX1R cells, Fluo-8 calcium, orexin A; Orexin/Hypocretin receptor type 1 (Homo sapiens), O43613; Fluo-8 calcium fluorescence; inhibition, % at 5 µM; 330,000 compounds, 0.43% hits;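 active means inhibition above its plate's threshold, mean inhibition of all tested compounds on the plate plus 3 SD, cut at about 37% in these data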;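 further: 0% = orexin A challenge wells and 100% = SB-334867-A antagonist wells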
Target sequence (O43613 whole entry, looked up): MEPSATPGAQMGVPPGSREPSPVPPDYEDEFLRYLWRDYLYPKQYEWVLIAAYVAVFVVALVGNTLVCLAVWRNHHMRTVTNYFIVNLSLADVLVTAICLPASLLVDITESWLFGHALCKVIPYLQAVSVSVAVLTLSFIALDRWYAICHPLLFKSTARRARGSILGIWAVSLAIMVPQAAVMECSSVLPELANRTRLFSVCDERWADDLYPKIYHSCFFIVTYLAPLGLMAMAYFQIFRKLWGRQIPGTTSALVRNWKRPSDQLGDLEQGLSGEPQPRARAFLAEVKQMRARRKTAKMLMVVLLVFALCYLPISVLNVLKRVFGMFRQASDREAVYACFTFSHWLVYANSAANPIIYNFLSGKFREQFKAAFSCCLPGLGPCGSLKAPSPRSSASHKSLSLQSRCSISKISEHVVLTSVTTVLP
OX1R antag-2: antagonists of human orexin 1 receptor (OX1R) | OX1R-expressing cells, FRET antagonist read-out | AID 485270, 2010 | 330,000 compounds, 1.8% hits | inhibition, % at 6.6 µM; in the data active means inhibition mostly above about 38%, no sharp cut-off; inactive means mostly below about 40%;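 further: 0% = agonist challenge alone and 100% = reference antagonist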
The depositor's hits bear a star; . = no result shown. Only some compounds are listed: those with a hit (about 4.6% of all), similar ones and a draw of the others.

SMILES | TAAR1 antag | TAAR1 ag | CHO parental Ca | GPR7 antag | OX1R antag-1 | OX1R antag-2
CC1(C)CC(=O)c2cnc(NC(=O)c3ccco3)nc2C1 | 13 | 4 | -6 | -18 | -6 | 16
O=S(=O)(c1cc(-c2nc3ccccc3s2)ccc1Cl)N1CCOCC1 | . | . | . | 23* | . | .
Cn1c(O)c(N=NC(=O)CNC(=O)c2cccnc2)c2ccccc21 | -11 | 0 | -7 | -2 | -11 | 43*
CCCOc1ccc(-c2cnc(N)s2)cc1 | -16 | 3 | -5 | -4 | -9 | 8
CCOc1ccccc1NC(=O)CSc1nnc(-c2ccccc2Cl)n1Cc1ccco1 | -24 | 9 | -1 | 16 | -20 | 69*
Cc1cccc(NC(=O)c2cc(-c3ccc(C)s3)nc3ccccc23)n1 | 51* | 10 | -32 | -15 | -33 | 27
O=C(NNC(=O)c1cccc2ccccc12)c1ccccc1O | -28 | 2 | -2 | -1 | 0 | 22
Cc1nc2ccccc2c2c1C(=O)NC2=O | . | . | -6 | -9 | -4 | 39*
CC(C)c1ccc(N(C(=O)c2snc(C(N)=O)c2N)C(C(=O)NCC2CCCO2)c2ccc(N(C)C)cc2)cc1 (stereo not given) | 55* | 24 | . | -30 | . | .
CCOc1ccccc1N(C(=O)c1snc(C(N)=O)c1N)C(C(=O)NC1CCCC1)c1cccs1 (stereo not given) | -14 | -4 | -38 | -7 | -31 | 18
Cc1ccc(NC(=O)/C(=C\c2cccc([N+](=O)[O-])c2)NC(=O)c2cccs2)cc1 | -8 | 4 | -1 | 1 | 7 | 52*
c1ccc2c(c1)OCC(CNc1ncnc3sccc13)O2 (stereo not given) | 30 | 8 | 68* | 17 | 24 | 52
CC(=O)[C@@]1(O)Cc2c(O)c3c(c(O)c2[C@H](O[C@H]2C[C@H](N)[C@H](O)[C@H](C)O2)C1)C(=O)c1ccccc1C3=O | 44 | 66* | . | . | . | .
CCOc1ccc(S(=O)(=O)NCCC(=O)OCC(=O)c2ccc(NC(C)=O)cc2)cc1 | -12 | 5 | -10 | . | -11 | 15
O=C(Cn1nnc(-c2ccccc2F)n1)Nc1ccc2c(c1)OCO2 | -6 | 5 | -10 | -3 | -6 | 12
Cc1cc(NC(=O)c2ccc(C)c([N+](=O)[O-])c2)no1 | -8 | 8 | 0 | 5 | -5 | 29
C[C@@H]1ON(C)[C@H]2C[C@H]3c4cc(Nc5ccccc5)ccc4CCN3C[C@@H]12 | -29 | 0 | . | . | . | .
CC(C)C1C(C#N)=C(N)Oc2n[nH]c(-c3ccc4ccccc4c3)c21 (stereo not given) | 32 | 22 | 34* | -8 | 42 | -4
O=C(CN1CCN(C(=O)C2CCN(C(=O)/C=C/c3ccccc3)CC2)CC1)Nc1ccc(F)cc1 | -12 | 4 | . | . | . | .
COc1ccccc1C=NN=C(NN=Cc1ccccc1OC)NN=Cc1ccccc1OC | 52* | 16 | . | . | . | .
CN(Cc1ccccc1)C(=O)c1ccc(NC(=O)Cc2ccc(NC(=O)C3CCN(C(=O)C4CCCC4)CC3)cc2)cc1 | -7 | 0 | . | . | . | .
COC(=O)c1cc2c(c3c4cc(F)ccc4n(S(=O)(=O)c4cccc(C)c4)c13)C(=O)N(C)C2 | -25 | -2 | . | . | . | .
CCN=C1NC(c2cccc(Cl)c2)C(C(=O)OC)=C(C)N1Cc1ccccc1C(F)(F)F (stereo not given) | -1 | 9 | . | . | . | .
CN1C(=O)/C(=C/c2cccc(Cl)c2)Sc2ccc(C(=O)NCc3cccnc3)cc21 | 51* | 10 | -3 | -1 | -14 | 42
O=C(COc1ncnc2cc([N+](=O)[O-])ccc12)NC1CCCCC1 | -14 | 9 | 9 | -2 | -31 | 56*
CC(C)NC(=O)Nc1cccc2c1O[C@H](CN(C)C(=O)Nc1ccc(C(F)(F)F)cc1)[C@@H](C)CN([C@H](C)CO)C2=O | -19 | 5 | -2 | . | -8 | 7
C=CCNc1ccc2c(c1)OC[C@@H](CC(C)C)NS2(=O)=O | 3 | -2 | . | . | . | .
